Test results from ChEMBL document CHEMBL1137637, “Quinuclidine derivatives as potential antiparasitics” (Antimicrob Agents Chemother, 2007).
≈ marks a conversion by molar mass, not a printed value.

How the values were obtained:
Leishmania amazonensis [1] = experiment: Inhibition of sterol biosynthesis in Leishmania mexicana amazonensis promastigotes assessed as reduction in endogenous episterol level at 10 uM after 96 hrs by gas-liquid chromatography; type: functional; set-up: scale not given: the % may be the effect or the level left
Summary of the method: (§1)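 L. mexicana promastigotes exposed to compound for 96 h. Total lipids extracted and neutral sterols separated from polar lipids by silicic acid column chromatography. Sterols analysed by TLC and by quantitative capillary gas-liquid chromatography with mass spectrometry. Composition expressed as mass % of free sterols, compared with untreated control.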

Leishmania amazonensis [2] = experiment: Inhibition of sterol biosynthesis in Leishmania mexicana amazonensis promastigotes assessed as reduction in endogenous cholesta-5,7,24-trien-3beta-ol level at 10 uM after 96 hrs by gas-liquid chromatography; type: functional; set-up: scale not given: the % may be the effect or the level left; summary of the method: as §1
Leishmania amazonensis [3] = experiment: Inhibition of sterol biosynthesis in Leishmania mexicana amazonensis promastigotes assessed as reduction in endogenous cholesta-7,24-dien-3beta-ol level at 10 uM after 96 hrs by gas-liquid chromatography; type: functional; set-up: scale not given: the % may be the effect or the level left; summary of the method: as §1
Leishmania amazonensis [4] = experiment: Inhibition of sterol biosynthesis in Leishmania mexicana amazonensis promastigotes assessed as reduction in exogenous cholesterol level at 10 uM after 96 hrs by gas-liquid chromatography; type: functional; set-up: scale not given: the % may be the effect or the level left; summary of the method: as §1
Trypanosoma cruzi = experiment: Antitrypanosomal activity against trypomastigotes of Trypanosoma cruzi Tulahuen C2C4 containing lacZ gene in rat L6 cells after 4 days by chlorophenol red-beta-D-galactopyranoside/Nonidet assay; type: functional, organism-based; conditions: Tulahuen C2C4, L6, 96 h
Summary of the method: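 L-6 rat myoblasts seeded at 2,000 cells/well in RPMI 1640 with 10% FBS and 2 mM L-glutamine. After 24 h, 5,000 T. cruzi Tulahuen C2C4 lacZ trypomastigotes added with serial drug dilution. Incubated at 37°C in 5% CO2 for 4 days. CPRG/Nonidet substrate added and colour read at 540 nm after 2–4 h. IC50 from sigmoidal curve. Duplicate determinations.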

[5] = biological target: T1, Farnesyltransferase, putative (Leishmania major, UniProt Q4Q5W4); experiment: Inhibition of Leishmania major recombinant squalene synthase expressed in Escherichia coli by liquid scintillation counter
T1 sequence (Q4Q5W4 whole entry): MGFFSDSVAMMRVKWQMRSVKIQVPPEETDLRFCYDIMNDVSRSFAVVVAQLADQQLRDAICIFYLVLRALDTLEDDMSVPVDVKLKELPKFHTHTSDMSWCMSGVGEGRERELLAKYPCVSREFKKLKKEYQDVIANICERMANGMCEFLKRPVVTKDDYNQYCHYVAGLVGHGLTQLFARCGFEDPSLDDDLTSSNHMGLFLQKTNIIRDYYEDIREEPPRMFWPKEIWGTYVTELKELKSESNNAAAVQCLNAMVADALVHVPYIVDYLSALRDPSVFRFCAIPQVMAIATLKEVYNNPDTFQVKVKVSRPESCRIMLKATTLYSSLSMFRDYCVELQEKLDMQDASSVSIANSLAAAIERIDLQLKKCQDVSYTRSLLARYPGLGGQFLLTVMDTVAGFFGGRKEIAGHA
Summary of the method: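 Soluble E. coli extract expressing L. major SQS truncated by 16 N-terminal and 40 C-terminal residues. Buffer: 50 mM phosphate pH 7.4, 20 mM MgCl2, 5 mM CHAPS, 1% Tween 80, 10 mM DTT, BSA, 0.25 mM NADPH, and a glucose-6-phosphate/G6PDH regenerating system. Substrate 0.5 μM radiolabelled farnesyl pyrophosphate. Squalene band counted by scintillation. IC50 from hyperbolic plot of five concentrations in duplicate, usually run twice.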

Leishmania amazonensis [6] = experiment: Antileishmanial activity against Leishmania mexicana amazonensis promastigotes by trypan blue exclusion method; type: functional, organism-based
Summary of the method: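 L. mexicana amazonensis promastigotes cultured in liver infusion-tryptose medium with lactalbumin and 10% FCS at 26°C, unagitated. Cultures started at 2 × 10⁶ cells/ml and drug added at 0.5–1 × 10⁷ cells/ml. Density counted by electronic particle counter and hemocytometer. Viability by trypan blue exclusion. Triplicate growth experiments.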

Leishmania donovani = experiment: Antileishmanial activity against Leishmania donovani MHOM/ET/67/L82 axenic amastigotes after 72 hrs by resazurin assay; type: functional, organism-based; conditions: MHOM/ET/67/L82, 72 h
Summary of the method: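 L. donovani MHOM/ET/67/L82 amastigotes grown axenically at 37°C in synthetic minimal medium at pH 5.4 with 10% heat-inactivated FBS under 5% CO2. 1 × 10⁵ amastigotes per well with seven threefold dilutions, 30 to 0.041 μg/ml. After 72 h, resazurin added for 2–4 h more. Fluorescence read at ex 536/em 588 nm. IC50 taken from sigmoidal curve. Run in duplicate, with an independent repeat for actives.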

Plasmodium falciparum = experiment: Antiplasmodial activity after 48 hrs against chloroquine and pyrimethamine-resistant Plasmodium falciparum K1 in human erythrocytes by [3H]hypoxanthine uptake; type: functional, organism-based
Summary of the method: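 P. falciparum K1 in human red cells in RPMI 1640 with 5% Albumax, exposed to serial drug dilutions. Incubated 48 h at 37°C under reduced oxygen, then 0.5 μCi [³H]hypoxanthine per well for 24 h more. Cells harvested onto glass-fibre filters and counted by scintillation. Result expressed as % of untreated control, with IC50 from sigmoidal curve. Duplicate, plus an independent repeat for actives.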

L6 = experiment: Cytotoxicity against rat L6 cells after 72 hrs by resazurin assay; type: cell-based; conditions: L6, 72 h
Summary of the method: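 L-6 cells seeded at 4 × 10⁴ cells/ml in RPMI 1640 with 10% FBS and 2 mM L-glutamine. After 24 h, medium replaced with serial drug dilution and incubated for 72 h at 37°C in 5% CO2. Resazurin added for 2–4 h, fluorescence read at ex 536/em 588 nm. IC50 from sigmoidal curve. Duplicate, with an independent repeat for actives.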

Leishmania amazonensis [7] = experiment: Inhibition of sterol biosynthesis in Leishmania mexicana amazonensis promastigotes assessed as reduction in endogenous 5-dehydro episterol level at 10 uM after 96 hrs by gas-liquid chromatography; type: functional; set-up: scale not given: the % may be the effect or the level left; summary of the method: as §1
[8] = system: Trypanosoma brucei rhodesiense; experiment: Trypanocidal activity against Trypanosoma brucei rhodesiense STIB 900 bloodstream form after 72 hrs by resazurin assay; type: functional, organism-based; conditions: STIB 900, 72 h
Summary of the method: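 T. b. rhodesiense STIB 900 bloodstream forms in MEM with 2-mercaptoethanol and 15% heat-inactivated horse serum, with serial drug dilutions. Incubated 72 h at 37°C in 5% CO2. Resazurin added for 2–4 h more, fluorescence read at ex 536/em 588 nm. IC50 from sigmoidal curve. Duplicate, with an independent repeat for actives.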

Leishmania amazonensis [9] = experiment: Inhibition of sterol biosynthesis in Leishmania mexicana amazonensis promastigotes assessed as reduction in endogenous episterol level at 1 uM after 96 hrs by gas-liquid chromatography; type: functional; set-up: scale not given: the % may be the effect or the level left; summary of the method: as §1
Leishmania amazonensis [10] = experiment: Inhibition of sterol biosynthesis in Leishmania mexicana amazonensis promastigotes assessed as reduction in exogenous cholesterol level at 3 uM after 96 hrs by gas-liquid chromatography; type: functional; set-up: scale not given: the % may be the effect or the level left; summary of the method: as §1
Leishmania amazonensis [11] = experiment: Inhibition of sterol biosynthesis in Leishmania mexicana amazonensis promastigotes assessed as reduction in endogenous episterol level at 3 uM after 96 hrs by gas-liquid chromatography; type: functional; set-up: scale not given: the % may be the effect or the level left; summary of the method: as §1
Leishmania amazonensis [12] = experiment: Inhibition of sterol biosynthesis in Leishmania mexicana amazonensis promastigotes assessed as reduction in endogenous 5-dehydro episterol level at 3 uM after 96 hrs by gas-liquid chromatography; type: functional; set-up: scale not given: the % may be the effect or the level left; summary of the method: as §1
Leishmania amazonensis [13] = experiment: Inhibition of sterol biosynthesis in Leishmania mexicana amazonensis promastigotes assessed as reduction in endogenous 5-dehydro episterol level at 1 uM after 96 hrs by gas-liquid chromatography; type: functional; set-up: scale not given: the % may be the effect or the level left; summary of the method: as §1
Leishmania amazonensis [14] = experiment: Inhibition of sterol biosynthesis in Leishmania mexicana amazonensis promastigotes assessed as reduction in exogenous cholesterol level at 1 uM after 96 hrs by gas-liquid chromatography; type: functional; set-up: scale not given: the % may be the effect or the level left; summary of the method: as §1
Squalene synthase = biological target: T2, Squalene synthase (Homo sapiens, UniProt P37268); experiment: Inhibition of human recombinant squalene synthase expressed in Escherichia coli BL21(DE3 pLysS) up to 1 uM by liquid scintillation counter
T2 sequence (P37268 whole entry): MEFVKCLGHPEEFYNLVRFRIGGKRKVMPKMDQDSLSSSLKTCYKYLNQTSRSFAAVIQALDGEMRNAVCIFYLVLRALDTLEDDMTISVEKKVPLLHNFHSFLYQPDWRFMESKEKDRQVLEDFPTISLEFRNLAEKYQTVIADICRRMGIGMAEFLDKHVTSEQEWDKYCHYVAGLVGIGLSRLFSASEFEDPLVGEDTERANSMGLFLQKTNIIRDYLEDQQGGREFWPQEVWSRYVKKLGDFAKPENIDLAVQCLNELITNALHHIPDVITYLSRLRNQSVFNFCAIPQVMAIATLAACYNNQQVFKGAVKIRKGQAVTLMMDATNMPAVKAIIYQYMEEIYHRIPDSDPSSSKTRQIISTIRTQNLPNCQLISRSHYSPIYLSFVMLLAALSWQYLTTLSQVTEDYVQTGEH
Summary of the method: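 Human SQS in extracts of E. coli BL21(DE3 pLysS) carrying pHSS16, assayed under the same conditions as the L. major enzyme. Buffer: phosphate pH 7.4, MgCl2, CHAPS, Tween 80, DTT, BSA, and NADPH with a regenerating system. Substrate 0.5 μM radiolabelled farnesyl pyrophosphate. Squalene band radioactivity counted by scintillation.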

SMILES	Activity (Leishmania amazonensis [1]) [%]	Activity (Leishmania amazonensis [2]) [%]	Activity (Leishmania amazonensis [3]) [%]	Activity (Leishmania amazonensis [4]) [%]	IC50 (Trypanosoma cruzi) [µM]	IC50 [5] [µM]	IC50 (Leishmania amazonensis [6]) [µM]	IC50 (Leishmania donovani) [µM]	IC50 (Plasmodium falciparum) [µM]	IC50 (L6) [µM]	Activity (Leishmania amazonensis [7]) [%]	IC50 [8] [µM]	MIC (Leishmania amazonensis [6]) [µM]	Activity (Leishmania amazonensis [9]) [%]	Activity (Leishmania amazonensis [10]) [%]	Activity (Leishmania amazonensis [11]) [%]	Activity (Leishmania amazonensis [12]) [%]	Activity (Leishmania amazonensis [13]) [%]	Activity (Leishmania amazonensis [14]) [%]	IC50 (Squalene synthase)
CCOC(=O)Cc1ccc(C#C[C@H]2CN3CCC2C[C@H]3CO)cc1 (stereo partly drawn)	10.8	10.7	11.8	25.2	50	> 1	> 10	> 92	5	155	41.5	64.7								
CCOC(=O)c1ccc(C2=CN3CCC2CC3)cc1					16	0.18		1	11.6	265		35.1	1 (≈ 0.257 µg/mL)	11.5	73.4	13.2	13.4	36.3	52.2	
C1=C(c2cc3ccccc3s2)C2CCN1CC2					64.2	> 1		1.2	12	146		5.6	10 (≈ 2.41 µg/mL)	24.5	62.3	22.2	15.5	28.6	47.9	
CCOC(=O)Cc1ccc(C#C[C@H]2CN3CCC2C[C@@H]3CO)cc1 (stereo partly drawn)	8.4	3.6	3.3	14.6	22.9	> 1		14.6	5.2	156	73.4	32.3	> 10							
OC[C@H]1CC2CCN1C[C@@H]2C#Cc1ccccc1 (stereo partly drawn)	11.8	2.8	2.7	13.1	25.6	> 1		> 124	6.5	166	69.6	14.5	10 (≈ 2.41 µg/mL)							
CCOC(=O)c1ccc(C#C[C@H]2CN3CCC2C[C@H]3CO)cc1 (stereo partly drawn)	4.1	23.6	3.3	18.7	19.4	> 1		10.2	0.6	37.6	50.3	1.7	> 10							
C(=C1\CN2CCC1CC2)/c1ccc(C2OCCO2)cc1				42.1	30.2	> 1		77.7	10	239	57.9	10.3	10 (≈ 2.71 µg/mL)							Not Active
OC[C@@H]1CC2CCN1C[C@@H]2C#Cc1cnc2ccccc2c1 (stereo partly drawn)	13.7	5.9	12.3	27.5	19.1	> 1		80	1.7	169	40.6	7.1	> 10							
OC[C@@H]1CC2CCN1C[C@@H]2C#Cc1ccccc1 (stereo partly drawn)	13.2	2	3.9	17.9	8.2	> 1		> 124	3.3	74.5	63	12.8	> 10							
